# Assay outcomes (PubChem)
# This is a sample that favours compounds with a hit; in the whole collection about 11% have one here.
# S1P3 ag – human S1P3 receptor agonists, primary screen, cell-based, primary and confirmation, NFAT-BLA reporter. Sphingosine 1-phosphate receptor 3 (Homo sapiens), Q99500. S1P3 NFAT-BLA reporter cells, agonism, FRET ratio; relative to 1 µM S1P, basal subtracted. activation, % at 4.5 µM. hit rate 0.1% among 60,000. AID 373, 2006;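 active means activation above the screen-wide mean plus 3 SD, cut at about 4.5% in these data, passing the limit was not always enough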
#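 Assay system: CHO cells stably expressing human S1P3, Gα16 and NFAT-β-lactamase reporter. Timing: overnight plating, 4 h compound 37 °C, 2 h substrate RT. Signal: β-lactamase FRET emission ratio 460/535 nm. Measure: percent activation versus median 1 µM S1P response, basal-subtracted, per plate. Repeats: primary screen single test, confirmation screen in triplicate.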
# M1 ag – M1 muscarinic receptor agonists, primary screen, CHO-M1 cells, Fluo-4 calcium, agonist mode; hit rate 3% among 64,000; Muscarinic acetylcholine receptor M1; Fluo-4 calcium fluorescence; active compounds read high; B-score at 10 µM;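 active means fluorescence rise, raw or as B-score row- and column-corrected plate score, outside the 99.7% band of its plate's samples, either direction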
# D1 allo mod – D1 CRE-luciferase signal change, two-sided – cell-based, HEK293 D1, dopamine EC30, D1 allosteric modulator project, primary screen | D(1A) dopamine receptor (Homo sapiens), P21728 | dopamine EC30 potentiation; actives deviate in either direction | B-score at 10 µM | hit rate 5.9% among 58,000;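 active means luminescence count or its row- and column-corrected plate score outside the 99.7% band of the plate's sample wells, on either side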
# S1P1 ag pot – S1P1 agonists and agonism potentiators, primary screen, cell-based, primary and confirmation screens, CRE-bla reporter; hit rate 0.57% among 56,000; S1P1 CRE-bla cells, forskolin, beta-lactamase FRET, potentiator mode; S1P1 agonist co-added at EC20, 2 nM; 100% = saturating reference agonist, 0% = basal; activation, % at 9.5 µM; Sphingosine 1-phosphate receptor 1 (Homo sapiens), P21453;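 active means activation above a cutoff set at the mean activation of all tested compounds plus 3 SD, cut at about 54% in these data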;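 further: forskolin at 4 µM as EC80 and the EC20 agonist is SEW2871; 100% = SEW2871 at its EC100 plus forskolin at EC80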
# M1 antagonist – antagonists of rat M1 muscarinic receptor | B-score at 10 µM | CHO-M1 cells, Fluo-4 calcium, ACh EC80 antagonist mode; active compounds read low | hit rate 3.4% among 64,000;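 active means calcium fluorescence response, raw or row-and-column corrected B-score, differing from the plate sample mean either way at a set confidence level, mostly lower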
# TNAP act DEA – human TNAP enzyme activators, primary screen, biochemical, luminescent, intermediate phosphate acceptor level. AID 813, 2007. 64,000 tested, under 10 active. purified TNAP, CDP-star luminescence, 100 mM DEA, 30 min; active compounds read high; scale: 0 levamisole-inhibited, 1 vehicle-only enzyme. activation factor at 20 µM. Alkaline phosphatase, tissue-nonspecific isozyme (Homo sapiens), P05186;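 active means activation factor of at least 2 at 20 µM, relative to controls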
# Target sequence (P05186 whole entry, looked up): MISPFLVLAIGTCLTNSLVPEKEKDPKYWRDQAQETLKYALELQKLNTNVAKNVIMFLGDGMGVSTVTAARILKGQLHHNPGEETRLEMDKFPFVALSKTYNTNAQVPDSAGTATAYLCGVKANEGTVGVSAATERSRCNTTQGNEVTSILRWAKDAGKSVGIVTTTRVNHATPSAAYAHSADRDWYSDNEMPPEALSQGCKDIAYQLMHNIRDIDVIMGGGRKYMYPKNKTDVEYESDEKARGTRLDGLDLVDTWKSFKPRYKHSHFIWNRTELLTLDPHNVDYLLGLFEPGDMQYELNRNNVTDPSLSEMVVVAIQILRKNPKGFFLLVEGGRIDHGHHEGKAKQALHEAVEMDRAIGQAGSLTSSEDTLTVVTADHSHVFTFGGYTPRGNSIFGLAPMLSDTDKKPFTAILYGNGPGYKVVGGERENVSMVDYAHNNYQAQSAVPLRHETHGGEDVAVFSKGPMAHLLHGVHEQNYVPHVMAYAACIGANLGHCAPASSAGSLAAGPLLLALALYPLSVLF
# * hit, by the source's call; x = not tested or not shown.
SMILES,S1P3 ag,M1 ag,D1 allo mod,S1P1 ag pot,M1 antagonist,TNAP act DEA
COc1ccc(CN(Cc2ccccn2)S(=O)(=O)c2ccc(-n3cnnn3)c(OC)c2)cc1,0.1,-0.678,-0.185,16.1,-0.135,0.9
Cn1c(=O)c2c3c(sc2n2c(SCC(N)=O)nnc12)CC(C(C)(C)C)CC3 (stereo not given),0.3,0.186,x,21.4,-0.0762,1
O=C(CCN1CCN(c2ccc(Cl)cc2)CC1)Nc1ccccc1F,1.0,0.0296,-0.305,-6.5,2.1*,0.9
Fc1ccc(OCc2nn3cnnc3s2)cc1,0.0,x,-3.98*,-2.7,x,1
CCN(CC(=O)NCc1ccc(F)cc1)CC(O)COCc1cccc(OC)c1 (stereo not given),-0.5,-0.00258,-0.591,5.8,-0.69,1.1
N/C(=N\c1nc2c(c(=O)[nH]1)CCCC2)Nc1ccccc1,-0.1,-0.504,-0.302,65.1*,-0.712,1
COC(=O)C(CC(C)C)Oc1ccc2c(C)cc(=O)oc2c1 (stereo not given),x,-0.53,-1.09,x,0.365,0.9
CCOCCn1c(SCc2ccccc2)nc2c1c(=O)[nH]c(=O)n2C,0.2,0.148,0.263,-6.8,-0.271,1
CCOC(=O)Cc1csc(NC(=O)CSc2ncnc3c2cnn3-c2ccc(OC)cc2)n1,-0.9,0.0278,-4.17*,11.4,0.075,1
COc1ccc(-n2c(C)c(C(C)=O)c3cc(O)ccc32)cc1,-4.1,-0.0119,x,76.2*,0.183,0.9
Cc1c(N=Cc2c(O)n(Cc3ccco3)c(=O)c3ccccc23)c(=O)n(-c2ccccc2)n1C,0.0,-0.0266,0.741,-15.1,-2.83*,0.9
Cn1c(=O)[nH]c(=O)c2c1nc(N1CCCCCC1)n2CCN1CCCCCC1,x,0.561,0.38,x,-1.07,0.9
O=c1[nH]nc(Sc2ncnc3sccc23)n1CCc1ccccc1,-0.9,0.351,-1.69,56.6,0.313,0.8
Nc1cc(OC(=O)c2cccs2)nn1S(=O)(=O)c1ccccc1,-0.2,x,-5.32*,-10.9,x,0.9
COC(=O)C1=C2SC(C)C(=O)N2C(N)=C(C#N)C1c1ccc(OC)c(OC)c1 (stereo not given),-1.0,-0.742,-0.14,-21.1,0.422,0.9
Cc1ccc(C(=O)Nc2nc3c(s2)CCCC3)o1,-0.6,-0.046,-4.66*,x,-0.879,0.9
Cc1cc(C(=O)OCC(=O)NC2CCS(=O)(=O)C2)c(C)n1-c1ccccc1 (stereo not given),-1.2,0.219,-1.03,11.9,-1.67,1
CCNc1nnc(-c2ccc(C)cc2)o1,-1.2,0.573,-0.273,4.5,0.105,1
COc1ccccc1-c1c(C)nn2c(N3CCN(c4ccccc4OC)CC3)cc(C)nc12,-0.1,-0.0621,-0.0676,-7.1,-0.223,0.9
CCOCc1nnc(NC(=O)c2cccs2)s1,-1.0,0.947,-0.221,x,2.09*,0.9
O=C(O)CCc1ccc(-c2ccc(Cl)cc2)n1CC(=O)O,-0.6,-0.634,-3.68*,-15.4,0.182,0.9
CCn1cc(C(=O)NCC2CCCO2)c(=O)c2cc(S(=O)(=O)N3CCC(C)CC3)ccc21 (stereo not given),0.0,0.951,-4.78*,-12.3,-0.128,0.9
O=C(CSc1nnc(-c2ccco2)n1Cc1ccco1)N1CCOCC1,-0.5,0.118,-0.319,8.0,-0.363,0.9
c1cn(-c2ncnc3sc4c(c23)CCCC4)cn1,-0.6,-0.308,4.3,15.4,0.554,1
CC1(C)Cc2c(C#N)c(NCc3ccco3)nc(-c3ccco3)c2CO1,2.4,-0.11,x,-57.4,0.263,0.9
SMILES,S1P3 ag,M1 ag,D1 allo mod,S1P1 ag pot,M1 antagonist,TNAP act DEA
O=C(Nc1ccc2ccccc2c1)c1cnccn1,-0.7,0.421,-1.96*,26.9,-0.53,0.9
CCOC(=O)N1CCN(C(=O)Cn2cc3c(n2)CCCC3)CC1,-0.6,-3.19*,-0.545,11.6,0.113,0.9
C=CCn1cc(C(=O)NCCCOC)c(=O)c2cc(S(=O)(=O)N3CCC(C)CC3)ccc21,-0.9,-0.146,4.1*,-4.2,0.181,0.9
CCC(C)n1c(SC(C)C#N)nc2ccccc2c1=O (stereo not given),1.7,0.0635,-4.79*,-13.0,-0.91,1
COc1ccc(-c2noc(CCC(=O)Nc3cccc(C)c3)n2)cc1,-0.4,-0.157,-0.103,9.8,0.0555,0.9
CN(C)CCNc1ncnc2c1cnn2-c1ccc(Cl)cc1,-0.1,0.24,-4.72*,-13.3,-1.01,0.9
Cc1ccc(-c2nc(CSCC(=O)N3CCCC3)c(C)o2)cc1,-1.0,0.576,-0.0779,7.1,-0.00822,x
CCCC(NS(=O)(=O)c1ccc(Br)cc1)C(=O)O (stereo not given),0.5,-0.751,-0.543,-8.1,0.0142,1
COc1ccc(C2C(C(=O)NCc3cccnc3)c3ccccc3C(=O)N2C)cc1OC (stereo not given),x,0.621,-0.0787,x,-1.94,1
O=C(O)CCn1c(-c2ccccc2)cc2c1CCCC2=O,-0.2,0.451,x,5.1,0.721*,0.9
Cc1nc2ccccc2nc1N1CCCCC1,-1.7,0.211,1.22,-0.8,1.07,0.9
C/C(=C\C(=O)c1ccc(C)cc1)Nc1cccc(O)c1,-1.5,0.274,-1.14,-4.6,-0.45,0.9
CCC(=O)Nc1ccc2oc(-c3ccccc3Br)nc2c1,-0.7,-0.000107,-0.292,-16.3,0.0824,0.9
Nc1c(N2CCOCC2)cc(Cl)c2nonc12,-0.4,0.415,-4.83*,-1.0,0.649,0.9
Cc1c(C(=O)N2CCOCC2)sc(NC(=O)c2ccc3c(c2)OCO3)c1C#N,-0.1,-0.958,-0.386,-12.8,-0.413,0.9
O=C(Cc1ccccc1)Nc1cccc(-c2nc3ncccc3o2)c1,-0.7,-0.351,1.48,-11.9,-0.178,0.9
CCOC(=O)Cc1csc(NS(=O)(=O)Cc2ccccc2)n1,-1.3,-0.249,-0.00441,-3.9,2.59*,1
COc1ccc(-c2csc(N3CCOCC3)n2)cc1OC,-0.9,0.581,12.9*,-8.6,0.0468,0.9
